# Screening data: PubChem BioAssay, several laboratories
# Only some compounds are listed: those with a hit (about 1.5% of all), similar ones and a draw of the others.
# Runt-CBFb FRET – inhibitors of human RUNX1 Runt domain binding to CBFb | Cerulean-Runt/Venus-CBFb FRET ratio 530/480, 1 h | inhibition, % at 20 µM | 0.46% of 220,000 active;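 active means inhibition over about 50% at 20 µM in the single-dose screen, limit read from the data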;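 further: 0% = DMSO wells and 100% = excess unlabeled CBFb competitor control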
# Target sequence (Q01196 whole entry, looked up, the tested form may be a part): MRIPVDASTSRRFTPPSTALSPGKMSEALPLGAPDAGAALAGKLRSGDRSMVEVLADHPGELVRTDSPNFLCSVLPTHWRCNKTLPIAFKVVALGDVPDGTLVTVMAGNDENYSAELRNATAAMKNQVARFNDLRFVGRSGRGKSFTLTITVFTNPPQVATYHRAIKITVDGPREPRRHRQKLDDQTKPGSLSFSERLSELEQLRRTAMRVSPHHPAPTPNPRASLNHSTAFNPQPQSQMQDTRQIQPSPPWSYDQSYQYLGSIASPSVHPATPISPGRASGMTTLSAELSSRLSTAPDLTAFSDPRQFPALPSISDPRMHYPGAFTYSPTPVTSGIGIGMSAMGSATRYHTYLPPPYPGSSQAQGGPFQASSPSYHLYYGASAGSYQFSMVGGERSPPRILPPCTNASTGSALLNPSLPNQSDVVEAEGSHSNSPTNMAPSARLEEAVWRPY
# Target sequence (Q13951 whole entry, looked up, the tested form may be a part): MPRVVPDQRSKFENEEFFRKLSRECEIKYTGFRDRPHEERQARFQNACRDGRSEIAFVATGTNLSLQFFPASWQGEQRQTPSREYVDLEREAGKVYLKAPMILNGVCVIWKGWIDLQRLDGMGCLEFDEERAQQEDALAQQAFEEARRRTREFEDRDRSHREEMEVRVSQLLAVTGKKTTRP
#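 test system = Cerulean-tagged RUNX1 Runt domain (FRET donor) fusion protein | reagent = Venus-CBFb binding partner, 100 nM | incubation = protein complex preformed 1 h, compound exposure 1 h, room temperature, dark | detection = FRET fluorescence | read-out basis = loss of energy transfer signal | controls = 5 µM unlabeled CBFb as full-inhibition high control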
# RanGTP-Impb inh – disruptors of Ran-importin-beta complex formation – biochemical, FRET, CFP-Ran, YFP-importin-beta, homogeneous, primary screen. cell-free CFP-Ran/YFP-importin-beta FRET ratio. inhibition, % (test concentration not listed). 1.1% of 300,000 active. AID 2216;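 active means more than half of the replicate wells show a fall in the fluorescence ratio signal beyond about 16%, limit read from the data, passing the limit was not always enough; inconclusive means exactly half of the replicate wells pass the set limit; inactive means fewer than half of replicates pass the limit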;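 further: 0% = DMSO wells and 100% = Ran loaded with GDP instead of GTP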
# Hck Nef HTS – blocks Nef-activated human Hck kinase. P08631. Recombinant Hck-YEEI plus Nef, Z-Lyte FRET kinase assay. inhibition, % at 20 µM. 0.68% of 220,000 active;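 active means Hck-Nef kinase inhibition above about 50%, limit read from the data; inactive means inhibition below that limit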;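 further: 0% = DMSO with Hck plus Nef and 100% = Hck alone without Nef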
# Runt-SMMHC FRET – inhibitors of human RUNX1 Runt domain binding to CBFb-SMMHC; Cerulean-Runt/Venus-CBFb-SMMHC FRET ratio 530/480, 1 h; Q01196+Q13951; 0.74% of 220,000 active; AID 1434; inhibition, % at 20 µM;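 active means mean inhibition across duplicate retests at 20 µM reaching about 50%, limit read from the data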;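 further: 0% = DMSO wells and 100% = wells with excess untagged CBFb-SMMHC; inhibitors lower the FRET ratio by blocking Runt binding to CBFb-SMMHC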
# CaV13 ICDI inh – Primary screen for inhibitors of IQ motif and Ca2+-dependent inactivation inhibitor domain binding in CACNA1D, Förster resonance energy transfer in living cells, …; HEK cells, CFP/YFP FRET ICDI-IQ, plate reader, 10 min; percent FRET-ratio fall versus neutral wells; inhibition, % at 12.3 µM; 0.098% of 340,000 active;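 active means mean replicate inhibition of at least 30% and at least 1% of replicates passing that level; inconclusive means only one of the two criteria is met; inactive means neither criterion is met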;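 further: 0% = median of the neutral control wells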
# YIC FRET counter – counter-screen: alters YIC FRET probe signal. shares compounds with RanGTP-Impb inh. Purified YIC probe, intramolecular FRET ratio YFP/CFP. IC50, µM. 40% of 1,000 active. AID 435026;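 active means fitted half-maximal inhibitory concentration no more than tenfold above the top dose tested; inconclusive means flat fit with 30 to 70% activity, or poor fit; inactive means half-maximal concentration beyond tenfold above the top dose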
# Starred values were filed as active, the others as inactive; ? = inconclusive; . = not tested or not shown.
SMILES,Runt-CBFb FRET,RanGTP-Impb inh,Hck Nef HTS,Runt-SMMHC FRET,CaV13 ICDI inh,YIC FRET counter
CCN(Cc1ccccc1)C(=O)CN1C(=O)NC(CC)(c2ccc(F)cc2)C1=O (stereo unspecified),.,23.5*,.,.,-2.1,>50
Cc1[nH]c2ccccc2c1/C=C/c1nc2ccccc2c(=O)n1CCO,-44.8,16.9*,-5.7,-10.5,-21.0,9.01*
NS(=O)(=O)c1cccc(NC(=O)CCSc2ccc(Cl)cc2)c1,9.3,18.5*,7.5,-21.7,-5.6,>50
CCCn1c(C2CCCN2c2nc(-c3cccc(Br)c3)cs2)nc2cc(Cl)c(Cl)cc21 (stereo unspecified),.,?,.,.,-5.2,.
COc1ccc(/C=C2/C(=O)ON=C2c2ccccc2)cc1OC,33.3,?,-0.8,53.7,-4.6,.
COc1cc(/C=C2\S/C(=N/S(=O)(=O)Cc3ccccc3)NC2=O)c([N+](=O)[O-])cc1OC,3.1,-5.6,-1.8,-8.4,-101.4,.
CCc1nnc(NC(=O)c2c(C)nn(-c3ccccc3)c2Cl)s1,-1.5,20.1*,-1.7,-1.1,-3.8,>50
COc1ccc(CNC(=O)C2CC(=O)N(C3CCCCC3)C2)cc1 (stereo unspecified),.,21.1*,.,.,-2.3,>50
CCn1c(=O)cc(N2CCCCC2)[nH]c1=O,1.4,23.4*,1.5,0.1,.,>50
COc1ccccc1NS(=O)(=O)c1ccc(C)c(NC(=O)NCCCl)c1,2.0,-1.3,4.8,-0.2,-5.0,.
COc1cc(CCC(=O)Nc2sccc2C#N)cc(OC)c1OC,.,-1.2,.,.,-4.2,.
CCc1ccc2c(c1)C(=O)C(=O)N2CCS(=O)(=O)c1ccccc1,.,?,.,.,-2.7,.
O=C1C(=O)N(CCS(=O)(=O)c2ccccc2)c2ccc(Cl)cc21,.,39.0*,.,.,-2.1,>50
CC(C)(C)NC(=O)C(c1ccco1)N(Cc1ccc(F)cc1)C(=O)c1snc(C(N)=O)c1N (stereo unspecified),-3.7,28.4*,4.2,1.7,-8.9,>50
c1c2c(cc3sc(N4CCOCC4)nc13)OCCO2,0.1,22.8*,1.8,-0.5,-3.5,>50
COc1ccc(CN(C(=O)c2snc(C(N)=O)c2N)C(C(=O)NC(C)(C)C)c2ccco2)cc1 (stereo unspecified),-4.9,?,3.5,1.7,-6.3,.
O=C(CC12CC3CC(CC(C3)C1)C2)Nc1c(F)cccc1F,.,-4.8,.,.,.,.
COc1ccc(NS(=O)(=O)c2cc(NC(=O)c3cccs3)ccc2N2CCOCC2)cc1,-0.1,15.6*,11.1,-4.4,-5.7,>50
CN(C)c1ccc(/C=C(\NC(=O)c2ccccc2)C(=O)NCc2ccncc2)cc1,.,23.4*,.,.,-3.3,>50
COc1ccc(-c2c(C)oc3c(CN4CCCCC4C)c(O)ccc3c2=O)cc1OC (stereo unspecified),0.6,14.1,1.9,3.8,-5.1,.
S=C(N/N=C/c1ccc2ncccc2c1)Nc1ccccc1,2.8,-0.7,3.6,-1.2,-4.5,.
O=S(=O)(Cc1ccc(Cl)cc1)Nc1ccc2c(c1)OCO2,-1.0,19.0*,2.2,28.0,-9.6,>50
COc1ccc(C(=O)O)cc1S(=O)(=O)N(C)C,0.3,26.2*,16.9,-1.2,-4.1,>50
Cc1nnc(N(C)C(=O)c2ccccn2)s1,-0.7,1.9,1.7,-4.0,.,.
COC(=O)C1=CN(c2ccc(OC)cc2)C=C(C(=O)OC)C1c1cccc(F)c1,.,17.5*,.,.,-3.0,7.51*
SMILES,Runt-CBFb FRET,RanGTP-Impb inh,Hck Nef HTS,Runt-SMMHC FRET,CaV13 ICDI inh,YIC FRET counter
CC1CCCN(S(=O)(=O)c2cccc(-c3cn4cccnc4n3)c2)C1 (stereo unspecified),-1.9,2.8,3.5,4.1,.,.
CCCSc1nc2c(cnn2-c2ccc(C)cc2)c(=O)[nH]1,0.4,-0.2,22.7,2.9,-5.5,.
Cc1ccc2nc(N3CCN(C(=O)c4ccc(F)cc4)CC3)c(C#N)cc2c1,.,22.3*,.,.,15.7,25.1*
COc1ccccc1N1CCN(/N=C\c2cccnc2)CC1,.,-2.7,.,.,-3.0,.
CC/C(=N\NC(=O)c1cc(C2CC2)[nH]n1)c1ccccc1,.,38.2*,.,.,-15.2,>50
Cc1cccc(/C=N/c2sc3c(c2C#N)CCN(Cc2ccccc2)C3)c1O,30.7,36.4*,3.1,125.5*,-2.2,>50
Cn1c(=O)cc(N2CCCCC2)[nH]c1=O,-2.6,19.2*,3.5,-0.9,-7.1,>50
CCn1c2ccccc2c2cc(NC(=O)COc3ccccc3OC)ccc21,0.2,1.8,4.2,0.8,-7.4,.
Cc1cc(C)c(C2=CC(c3ccccc3)n3ncnc3N2)cc1C (stereo unspecified),.,18.0*,.,.,.,30.4*
COc1ccc(/C=N/c2sc3c(c2C#N)CCN(Cc2ccccc2)C3)c(O)c1,46.1,4.2,0.9,44.4,.,.
O=C(Cc1ccccc1)NNc1c2ccccc2nc2ccccc12,17.1,34.2*,5.2,19.8,15.2,>50
Cc1cc(CNC(=O)COc2ccc(F)cc2)c2ccccc2n1,0.5,17.5*,3.0,-1.3,3.3,>50
Cc1noc(C)c1COC(=O)c1cc(=O)[nH]c2ccccc12,1.1,.,2.4,2.4,.,.
CCOC(=O)N1CCN(C(=O)CSc2nc(=O)n3cc(C)ccc3n2)CC1,.,1.6,.,.,-3.9,.
COc1cc(/C=C(\C#N)c2nc3ccccc3[nH]2)cc(Br)c1OCc1ccccc1,-8.5,11.1,6.8,-65.7,-4.8,.
CCN(CC)S(=O)(=O)c1ccc2oc(C(=O)NCCCN3CCOCC3)c(C)c2c1,-0.3,17.0*,0.1,-0.4,-4.9,>50
Cc1nn(C(=O)c2ccco2)c(C)c1CN1C(=O)c2ccccc2C1=O,-1.0,19.8*,2.0,-8.4,.,>50
CCOC(=O)C1CCN(C(=O)C2(NC(=O)Nc3ccc(F)cc3F)CCCCC2)CC1,.,-2.9,.,.,-1.9,.
COc1ccc(C(=O)n2cc(C(=O)c3cc(C)ccc3O)cn2)cc1,-1.6,1.4,29.7,-1.2,-4.5,.
COc1cc(OC)c(OC)cc1/C=N/Nc1nc2ccccc2[nH]1,4.3,0.8,3.7,2.6,-6.1,.
Cc1ccc(OCC(=O)NNc2c3ccccc3nc3ccccc23)cc1,4.8,36.2*,12.0,23.8,47.8*,>50
CCOc1ccc2nc(SCC(=O)NCc3ccc4c(c3)OCO4)[nH]c2c1,2.0,29.7*,1.8,4.4,-12.9,>50
O=C(O)C1Nc2ccc(Br)cc2C2C=CCC12 (stereo unspecified),.,-6.5,.,.,.,.
O=C(c1ccc(F)cc1)c1cc2ccc(O)cc2oc1=O,.,37.2*,.,.,0.9,13.4*
O=c1ccc(-c2ccc(S(=O)(=O)NCC3CCN(Cc4ccccc4F)CC3)s2)n[nH]1,.,-0.3,.,.,-13.8,.
COc1ccc(NC(=O)/C(C#N)=C\c2ccc(N3CCOCC3)o2)cc1,-16.9,17.7*,2.2,-89.8,-6.7,46.9*
